Test results: ChEMBL document CHEMBL3351863, “Optimization of 2-phenyl-pyrimidine-4-carboxamides towards potent, orally bioavailable and selective P2Y(12) antagonists for inhibition of platelet aggregation” (Bioorg Med Chem Lett, 2014); call rule not given here
One block for each compound: values may come before it.

Experiments:
[1] = Volume of distribution at steady state in Wistar rat at 1 mg/kg, iv or 10 mg/kg, po; assay type: ADME, organism-based; conditions: in vivo, read-out: Vdss
Procedure, shortened: (§1)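 Rats dosed by iv infusion at 1 mg/kg (n = 2) or orally at 10 mg/kg (n = 3); plasma levels measured, limit of quantification ca. 1 ng/mL.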

[2] = target: T1, Cytochrome P450 3A4 (Homo sapiens, UniProt P08684); assay: Inhibition of CYP3A4 in human liver microsomes assessed as reduction in testosterone 6beta-hydroxylation; assay type: ADME
[3] = Oral bioavailability in Wistar rat at 10 mg/kg; assay type: ADME, organism-based; conditions: Wistar, in vivo; procedure, shortened: as §1
[4] = tested on: Platelet; assay: Inhibition of ADP-induced platelet aggregation in human platelet rich plasma by in-vitro light transmission aggregometry assay; assay type: functional
Procedure, shortened: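 Human platelet-rich plasma incubated with compound, aggregation induced by 3 µM ADP and read by light transmission aggregometry; IC₅₀ derived from concentration–response curve.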

[5] = Potency shift, ratio of IC50 for inhibition of ADP-induced platelet aggregation in human platelet rich plasma to IC50 for displacement of [3H]-2-methyl-thio-adenosine 5'-diphosphate from human recombinant P2Y12 expressed in CHO cell membranes
[6] = target: Voltage-gated inwardly rectifying potassium channel KCNH2 (Homo sapiens, UniProt Q12809); assay: Inhibition of human ERG expressed in HEK cells by patch-clamp assay; assay type: cell-based; conditions: hek293
[7] = AUC in Wistar rat at 10 mg/kg, po; assay type: ADME, organism-based, Plasma; design: dose 10 mg/kg, route oral; conditions: Wistar, plasma; procedure, shortened: as §1
[8] = target: T1, Cytochrome P450 3A4; assay: Inhibition of CYP3A4 in human liver microsomes assessed as reduction in midazolam 1'-hydroxylation; assay type: ADME
[9] = Half life in Wistar rat at 1 mg/kg, iv or 10 mg/kg, po; assay type: ADME, organism-based; conditions: in vivo; procedure, shortened: as §1
[10] = tested on: Platelet; assay: Inhibition of ADP-induced platelet aggregation in human platelet rich plasma assessed as remaining activity at 500 nM by in-vitro light transmission aggregometry assay; assay type: functional
Procedure, shortened: (§2)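 Light transmission aggregometry in human platelet-rich plasma; compound incubated, aggregation triggered with 3 µM ADP; remaining activity (RA) recorded at a single compound level (1000, 500 or 100 nM).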

[11] = target: Cytochrome P450 2D6 (Homo sapiens, UniProt P10635); assay: Inhibition of CYP2D6 in human liver microsomes assessed as reduction in dextromethorphan-O demethylation; assay type: ADME
[12] = tested on: Liver microsome; assay: Metabolic stability assay in rat liver microsomes assessed as parent drug disappearance at 1 uM after 20 mins by HPLC and mass spectrometry method; assay type: ADME
[13] = Cmax in Wistar rat at 10 mg/kg, po; assay type: ADME, organism-based; design: dose 10 mg/kg, route oral; conditions: Wistar, in vivo; procedure, shortened: as §1
[14] = tested on: Platelet; assay: Inhibition of ADP-induced platelet aggregation in human platelet rich plasma assessed as remaining activity at 100 nM by in-vitro light transmission aggregometry assay; assay type: functional; procedure, shortened: as §2
[15] = target: P2Y purinoceptor 12 (Homo sapiens, UniProt Q9H244); assay: Displacement of [3H]-2-methyl-thio-adenosine 5'-diphosphate from human recombinant P2Y12 expressed in CHO cell membranes by scintillation counting method
Procedure, shortened: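 CHO cells expressing recombinant P2Y₁₂ receptors, incubated with tritium-labeled 2-methyl-thio-adenosine 5'-diphosphate plus test compound; IC₅₀ from displacement curves, each point in triplicate; reference compound run with every compound set, and set re-analyzed if its IC₅₀ fell outside pre-set 95% confidence interval.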

[16] = target: Cytochrome P450 2C9 (Homo sapiens, UniProt P11712); assay: Inhibition of CYP2C9 in human liver microsomes assessed as reduction in diclofenac 4'-hydroxylation; assay type: ADME
[17] = Solubility in neutral pH; assay type: physicochemical
[18] = Solubility in basic pH; assay type: physicochemical
[19] = Clearance in Wistar rat at 1 mg/kg, iv; assay type: ADME, organism-based; design: dose 1 mg/kg, route intravenous; conditions: in vivo; procedure, shortened: as §1
[20] = tested on: Liver microsome; assay: Metabolic stability assay in human liver microsomes assessed as parent drug disappearance at 1 uM after 20 mins by HPLC and mass spectrometry method; assay type: ADME
[21] = Lipophilicity, logD of the compound; assay type: physicochemical; conditions: octanol/water

Sequence of P2Y purinoceptor 12 (Q9H244 whole entry): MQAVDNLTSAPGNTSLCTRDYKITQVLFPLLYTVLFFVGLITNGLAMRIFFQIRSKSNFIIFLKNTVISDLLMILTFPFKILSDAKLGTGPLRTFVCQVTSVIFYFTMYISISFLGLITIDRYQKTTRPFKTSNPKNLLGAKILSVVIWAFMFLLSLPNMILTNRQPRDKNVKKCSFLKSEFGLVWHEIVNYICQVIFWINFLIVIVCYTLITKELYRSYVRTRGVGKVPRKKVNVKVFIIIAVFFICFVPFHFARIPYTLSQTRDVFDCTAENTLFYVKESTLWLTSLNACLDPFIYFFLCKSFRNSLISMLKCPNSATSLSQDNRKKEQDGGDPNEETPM
Sequence of Voltage-gated inwardly rectifying potassium channel KCNH2 (Q12809 whole entry): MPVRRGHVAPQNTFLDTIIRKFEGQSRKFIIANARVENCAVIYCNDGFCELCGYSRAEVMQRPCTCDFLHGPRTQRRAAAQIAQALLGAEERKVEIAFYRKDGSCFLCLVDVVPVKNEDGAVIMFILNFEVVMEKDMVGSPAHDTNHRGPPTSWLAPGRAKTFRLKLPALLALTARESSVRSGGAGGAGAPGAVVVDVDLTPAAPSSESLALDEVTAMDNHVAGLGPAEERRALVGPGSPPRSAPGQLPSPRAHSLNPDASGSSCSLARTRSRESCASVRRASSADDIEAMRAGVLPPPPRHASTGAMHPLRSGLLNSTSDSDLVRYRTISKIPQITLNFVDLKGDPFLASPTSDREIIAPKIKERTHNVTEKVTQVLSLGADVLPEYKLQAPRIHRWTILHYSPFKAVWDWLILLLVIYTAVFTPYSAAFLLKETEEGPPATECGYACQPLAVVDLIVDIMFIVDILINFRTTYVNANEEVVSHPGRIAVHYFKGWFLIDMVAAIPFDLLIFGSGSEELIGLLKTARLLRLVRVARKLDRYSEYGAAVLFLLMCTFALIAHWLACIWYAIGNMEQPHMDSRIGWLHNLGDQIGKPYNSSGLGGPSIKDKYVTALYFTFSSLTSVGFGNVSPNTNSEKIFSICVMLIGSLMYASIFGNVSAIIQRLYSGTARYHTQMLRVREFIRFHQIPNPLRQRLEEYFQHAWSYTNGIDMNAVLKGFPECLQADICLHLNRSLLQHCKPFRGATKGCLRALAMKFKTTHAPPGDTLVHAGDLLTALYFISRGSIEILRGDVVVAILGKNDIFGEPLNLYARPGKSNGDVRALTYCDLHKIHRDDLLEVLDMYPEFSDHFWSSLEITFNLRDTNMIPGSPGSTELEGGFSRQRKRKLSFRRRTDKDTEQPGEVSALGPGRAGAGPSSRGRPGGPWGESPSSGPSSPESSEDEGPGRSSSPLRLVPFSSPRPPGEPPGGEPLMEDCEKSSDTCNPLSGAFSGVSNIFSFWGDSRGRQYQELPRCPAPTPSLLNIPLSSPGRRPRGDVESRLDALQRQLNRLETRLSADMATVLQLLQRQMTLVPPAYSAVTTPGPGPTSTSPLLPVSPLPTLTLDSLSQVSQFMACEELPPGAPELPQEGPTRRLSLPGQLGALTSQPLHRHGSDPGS
Sequence of Cytochrome P450 2D6 (P10635 whole entry): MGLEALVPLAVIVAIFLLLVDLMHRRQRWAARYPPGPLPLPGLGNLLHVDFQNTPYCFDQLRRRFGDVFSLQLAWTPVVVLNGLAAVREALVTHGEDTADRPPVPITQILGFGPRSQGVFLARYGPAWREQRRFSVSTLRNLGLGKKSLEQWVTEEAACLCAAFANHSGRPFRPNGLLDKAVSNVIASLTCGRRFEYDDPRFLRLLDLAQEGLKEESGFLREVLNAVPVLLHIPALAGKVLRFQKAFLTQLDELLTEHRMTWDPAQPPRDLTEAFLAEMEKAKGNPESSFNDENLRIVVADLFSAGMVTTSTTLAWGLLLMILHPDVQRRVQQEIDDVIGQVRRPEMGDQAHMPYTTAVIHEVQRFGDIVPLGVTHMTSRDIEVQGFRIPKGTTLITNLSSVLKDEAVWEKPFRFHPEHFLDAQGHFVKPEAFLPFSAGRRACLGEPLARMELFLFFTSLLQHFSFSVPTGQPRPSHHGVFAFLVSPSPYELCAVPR
T1 sequence (P08684 whole entry): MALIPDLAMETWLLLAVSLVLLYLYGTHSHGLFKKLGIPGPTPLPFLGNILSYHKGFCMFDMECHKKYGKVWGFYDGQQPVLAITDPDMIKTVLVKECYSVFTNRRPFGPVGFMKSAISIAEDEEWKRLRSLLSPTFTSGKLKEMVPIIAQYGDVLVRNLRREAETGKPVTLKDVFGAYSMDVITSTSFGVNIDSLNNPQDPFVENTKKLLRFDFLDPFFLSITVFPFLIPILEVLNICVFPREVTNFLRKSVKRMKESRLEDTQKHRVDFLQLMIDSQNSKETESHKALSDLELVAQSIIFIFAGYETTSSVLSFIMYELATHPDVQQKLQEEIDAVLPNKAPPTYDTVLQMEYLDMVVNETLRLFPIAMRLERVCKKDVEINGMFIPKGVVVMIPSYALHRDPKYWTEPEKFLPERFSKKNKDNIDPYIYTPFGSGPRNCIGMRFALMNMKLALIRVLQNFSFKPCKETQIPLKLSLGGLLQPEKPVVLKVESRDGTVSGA
Sequence of Cytochrome P450 2C9 (P11712 whole entry): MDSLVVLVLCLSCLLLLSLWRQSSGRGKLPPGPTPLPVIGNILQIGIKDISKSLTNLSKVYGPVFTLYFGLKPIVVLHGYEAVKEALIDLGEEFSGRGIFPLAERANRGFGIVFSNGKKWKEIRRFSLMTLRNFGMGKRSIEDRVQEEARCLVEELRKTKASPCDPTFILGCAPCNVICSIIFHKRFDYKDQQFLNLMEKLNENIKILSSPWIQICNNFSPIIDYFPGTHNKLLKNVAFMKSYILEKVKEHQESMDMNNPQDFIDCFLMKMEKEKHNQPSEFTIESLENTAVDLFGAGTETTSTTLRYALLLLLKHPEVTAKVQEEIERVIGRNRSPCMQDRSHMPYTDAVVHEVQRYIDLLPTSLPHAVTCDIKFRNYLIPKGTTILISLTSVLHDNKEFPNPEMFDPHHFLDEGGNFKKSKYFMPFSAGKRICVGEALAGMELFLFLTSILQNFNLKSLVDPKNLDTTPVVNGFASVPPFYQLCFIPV

Structure (SMILES): CCOC(=O)N1CCN(C(=O)[C@H](CCC(=O)O)NC(=O)c2cc([C@@H]3C[C@H]3COC)nc(-c3ccccc3)n2)CC1
Vd [1]: 0.3 L/kg | inhibition (INH) [2]: Not Active | bioavailability [3]: 11% | IC50 ([4]; Homo sapiens, Platelet, Plasma): 589 nM | Ratio IC50 [5]: 14 | inhibition (INH) [6]: Not Active | AUC [7]: 2.31 µM·h | inhibition (INH) [8]: Not Active | half-life [9]: 33 min | Activity [10]: 30% | inhibition (INH) [11]: Not Active | Stability [12]: Stable | Cmax [13]: 2820 nM | logD [21]: 0.8 | IC50 [15]: 43 nM | inhibition (INH) [16]: Not Active | solubility [17]: soluble | solubility [18]: soluble | clearance [19]: 14 mL/min/kg | Stability [20]: Stable

Structure (SMILES): CCOC(=O)N1CCN(C(=O)[C@H](CCC(=O)O)NC(=O)c2cc(N3CCN(C)CC3)nc(-c3ccccc3)n2)CC1
Vd [1]: 0.8 L/kg | inhibition (INH) [2]: Not Active | bioavailability [3]: 3% | inhibition (INH) [6]: Not Active | AUC [7]: 0.164 µM·h | inhibition (INH) [8]: Not Active | half-life [9]: 18 min | Activity [10]: <30% | inhibition (INH) [11]: Not Active | Stability [12]: Stable | Cmax [13]: 192 nM | Activity [14]: <70% | IC50 [15]: 46 nM | inhibition (INH) [16]: Not Active | solubility [17]: soluble | solubility [18]: soluble | clearance [19]: 49 mL/min/kg | Stability [20]: Stable

Structure (SMILES): CCOC(=O)N1CCN(C(=O)[C@H](CCC(=O)O)NC(=O)c2cc(C3CCC(O)CC3)nc(-c3ccccc3)n2)CC1 (stereo partly drawn)
inhibition (INH) [2]: Not Active | IC50 ([4]; Homo sapiens, Platelet, Plasma): 171 nM | Ratio IC50 [5]: 4.3 | inhibition (INH) [6]: Not Active | AUC [7]: 0.0782 µM·h | inhibition (INH) [8]: Not Active | Activity [10]: <30% | inhibition (INH) [11]: Not Active | Stability [12]: Stable | Cmax [13]: 46.3 nM | Activity [14]: <70% | IC50 [15]: 40 nM | inhibition (INH) [16]: Not Active | solubility [17]: soluble | solubility [18]: soluble | Stability [20]: Stable

These reach a lower IC50 [15]. Values come first.

Vd [1]: 1.8 L/kg | inhibition (INH) [2]: Not Active | bioavailability [3]: 8% | IC50 ([4]; Homo sapiens, Platelet, Plasma): 32 nM | AUC [7]: 0.638 µM·h | inhibition (INH) [8]: Not Active | half-life [9]: 37.8 min | inhibition (INH) [11]: Not Active | Stability [12]: Stable | Cmax [13]: 683 nM | IC50 [15]: 16 nM | inhibition (INH) [16]: Not Active | solubility [17]: soluble | solubility [18]: soluble | clearance [19]: 36 mL/min/kg | Stability [20]: Stable
Structure (SMILES): CCOC(=O)N1CCN(C(=O)[C@H](CCC(=O)O)NC(=O)c2cc(N3CC[C@H](OC)C3)nc(-c3ccccc3)n2)CC1
Ratio IC50 [5]: 2 | inhibition (INH) [6]: Not Active | Activity [10]: <30% | Activity [14]: <70%

Vd [1]: 0.4 L/kg | bioavailability [3]: 33% | IC50 ([4]; platelet): 31 nM | AUC [7]: 6 µM·h | half-life [9]: 120 min | Cmax [13]: 7620 nM | logD [21]: 1.9 | IC50 [15]: 4.8 nM | clearance [19]: 17 mL/min/kg
Structure (SMILES): CCCCOC(=O)N1CCN(C(=O)[C@H](CCC(=O)O)NC(=O)c2cc([C@H]3C[C@@H]3COC)nc(-c3ccccc3)n2)CC1
Ratio IC50 [5]: 6.4

inhibition (INH) [2]: Not Active | IC50 ([4]; Homo sapiens, Platelet, Plasma): 118 nM | AUC [7]: 0.109 µM·h | inhibition (INH) [8]: Not Active | inhibition (INH) [11]: Not Active | Stability [12]: Stable | Cmax [13]: 56.1 nM | IC50 [15]: 35 nM | inhibition (INH) [16]: Not Active | solubility [17]: soluble | solubility [18]: soluble | Stability [20]: Stable
Structure (SMILES): CCOC(=O)N1CCN(C(=O)[C@H](CCC(=O)O)NC(=O)c2cc(C(C)(C)O)nc(-c3ccccc3)n2)CC1
Ratio IC50 [5]: 3.4 | inhibition (INH) [6]: Not Active | Activity [10]: <30% | Activity [14]: <70%

Vd [1]: 0.5 L/kg | inhibition (INH) [2]: Not Active | bioavailability [3]: 9% | IC50 ([4]; Homo sapiens, Platelet, Plasma): 21 nM | AUC [7]: 1.17 µM·h | inhibition (INH) [8]: Not Active | half-life [9]: 72 min | inhibition (INH) [11]: Not Active | Stability [12]: Stable | Cmax [13]: 1690 nM | IC50 [15]: 3 nM | inhibition (INH) [16]: Not Active | solubility [17]: soluble | solubility [18]: soluble | clearance [19]: 24 mL/min/kg | Stability [20]: Stable
Structure (SMILES): CCCCOC(=O)N1CCN(C(=O)[C@H](CCC(=O)O)NC(=O)c2cc(N3CC[C@H](OC)C3)nc(-c3ccccc3)n2)CC1
Ratio IC50 [5]: 7 | inhibition (INH) [6]: Not Active
